In ChEMBL document CHEMBL4033796, “4-Amino-7,8-dihydro-1,6-naphthyridin-5(6 H)-ones as Inhaled Phosphodiesterase Type 4 (PDE4) Inhibitors: Structural Biology and Structure-Activity Relationships” (J Med Chem, 2018):

What was measured:
[1] = biological target: 3',5'-cyclic-AMP phosphodiesterase 4B (Homo sapiens, UniProt Q07343); test: Inhibition of recombinant human PDE4B1 using [3H]-cAMP as substrate […] measured after 60 mins by scintillation proximity assay
How it was run: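 Compounds ranged from 10 μM to 10 pM. The reaction was started with PDE4 enzyme and run 60 min at room temperature with agitation (about 10−20% conversion), then stopped with SPA beads. [3H]-AMP was counted by scintillation.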

[2] = Inhibition of PDE4 in human whole blood PBMC assessed as reduction in LPS-induced TNFalpha production after 24 hrs by ELISA
How it was run: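 Heparinized whole blood from healthy donors was preincubated with LPS (1 μg/mL final) at 37 °C for 10 min. It was then added to compounds in DMSO and incubated 24 h at 37 °C with agitation, then centrifuged. Serum TNF-α was measured by sandwich ELISA with TMB read-out at 450 nm. Experiments were done 2−3 times and duplicates were averaged.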

[3] = Apparent permeability of the compound by PAMPA assay; type: physicochemical

Sequence of 3',5'-cyclic-AMP phosphodiesterase 4B (Q07343 whole entry): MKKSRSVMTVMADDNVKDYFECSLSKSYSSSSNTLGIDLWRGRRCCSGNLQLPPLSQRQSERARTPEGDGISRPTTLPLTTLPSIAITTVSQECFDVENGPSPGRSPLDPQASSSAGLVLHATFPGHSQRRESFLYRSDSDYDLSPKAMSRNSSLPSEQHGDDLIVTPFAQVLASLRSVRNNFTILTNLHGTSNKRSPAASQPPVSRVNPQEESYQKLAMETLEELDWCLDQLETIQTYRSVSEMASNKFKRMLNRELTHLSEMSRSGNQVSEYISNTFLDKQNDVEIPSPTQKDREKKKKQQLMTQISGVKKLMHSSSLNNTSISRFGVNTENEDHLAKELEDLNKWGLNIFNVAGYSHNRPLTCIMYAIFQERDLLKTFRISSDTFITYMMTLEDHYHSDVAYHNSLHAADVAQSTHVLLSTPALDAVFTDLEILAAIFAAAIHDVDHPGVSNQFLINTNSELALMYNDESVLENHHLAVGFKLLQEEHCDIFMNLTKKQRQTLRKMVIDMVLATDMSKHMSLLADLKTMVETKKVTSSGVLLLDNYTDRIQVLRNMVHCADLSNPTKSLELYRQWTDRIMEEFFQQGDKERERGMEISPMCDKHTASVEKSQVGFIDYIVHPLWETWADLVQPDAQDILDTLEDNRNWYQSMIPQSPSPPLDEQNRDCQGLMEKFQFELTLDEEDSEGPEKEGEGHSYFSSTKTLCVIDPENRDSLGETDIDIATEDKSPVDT

| SMILES | IC50 [1] | IC50 [2] | Papp [3] |
| --- | --- | --- | --- |
| COc1cccc(Nc2cc(-c3ccncc3)nc3c2C(=O)NCC3)c1 | 3.6 nM | 6.5 nM |  |
| COc1cccc(Nc2cc(-c3cccc(-c4cccc(O)c4)c3)nc3c2C(=O)NCC3)c1 | 1.8 nM | 4.2 nM |  |
| O=C1NCCc2nc(-c3ccccc3)cc(NCc3ccncc3)c21 | 25 nM |  |  |
| COc1cccc(Nc2cc(-c3ccccc3OC)nc3c2C(=O)NCC3)c1 | 32 nM |  |  |
| O=C(NC1CC1)c1cccc(-c2cccc(-c3cc(Nc4ccnc5ccccc45)c4c(n3)CCNC4=O)c2)c1 | 0.27 nM | 0.46 nM |  |
| O=C1NCCc2nc(-c3ccccc3)cc(Nc3nn(-c4ccccc4)c4ncccc34)c21 | 56 nM |  |  |
| CN(C)CCCNC(=O)c1cccc(-c2cccc(-c3cc(Nc4cccc5ncccc45)c4c(n3)CCNC4=O)c2)c1 | 0.11 nM | 0.36 nM |  |
| N#C/N=C1\NCCc2nc(-c3ccc(F)c(F)c3)cc(Nc3cccc4ncccc34)c21 | 0.89 nM | 17 nM |  |
| COc1cccc(Nc2cc(C3CC3)nc3c2C(=O)NCC3)c1 | 8.5 nM |  |  |
| COc1cccc(Nc2cc(-c3cccc(OC)c3)nc3c2/C(=N/O)NCC3)c1 | 2000 nM |  |  |
| O=C1NCCc2nc(-c3ccccc3)cc(NCCc3ccncc3)c21 | 12 nM |  |  |
| COc1cccc(Nc2nc(-c3ccccc3)nc3c2C(=O)NCC3)c1 | 52 nM | 40 nM |  |
| COc1cccc(Nc2cc(-c3cc[n+]([O-])cc3)nc3c2C(=O)NCC3)c1 | 51 nM |  |  |
| N#Cc1cccc(Nc2cc(-c3ccccc3)nc3c2C(=O)NCC3)c1 | 3.3 nM | 13 nM |  |
| Cn1nc(Nc2cc(-c3ccccc3)nc3c2C(=O)NCC3)c2cccnc21 | 11 nM |  |  |
| COc1cccc(Nc2cc(-c3cccc(Br)c3)nc3c2C(=O)NCC3)c1 | 8.2 nM |  |  |
| COc1cccc(Nc2cc(-c3cccc(-c4cccc(C(N)=O)c4)c3)nc3c2C(=O)NCC3)c1 | 0.28 nM | 2.3 nM |  |
| O=C1NCCc2nc(-c3ccccc3)cc(Nc3cccc4c3ccc[n+]4[O-])c21 | 0.43 nM | 0.47 nM |  |
| COc1cccc(Nc2cc(-c3cccc(OC)c3)nc3c2/C(=N/C#N)NCC3)c1 | 13 nM |  |  |
| COc1cccc(Nc2cc(-c3ccccc3)ncc2C(N)=O)c1 | 240 nM |  |  |
| NC(=O)c1ccc(Nc2cc(-c3ccccc3)nc3c2C(=O)NCC3)cc1 | 1.5 nM | 4.2 nM |  |
| O=C(NC1CC1)c1cccc(-c2cccc(-c3cc(Nc4cncc5ccccc45)c4c(n3)CCNC4=O)c2)c1 | 0.32 nM | 1.1 nM |  |
| Nc1cc(-c2ccccc2)nc2c1C(=O)NCC2 | 2400 nM |  |  |
| COc1cccc(Nc2cc(-c3cccc(Sc4cccc(OC)c4)c3)nc3c2C(=O)NCC3)c1 | 1.6 nM | 3.4 nM |  |
| O=C1NCCc2nc(-c3ccccc3)cc(Nc3cccc4ncccc34)c21 | 0.96 nM | 0.92 nM |  |
| NC(=O)c1cccc(Nc2cc(-c3ccccc3)nc3c2C(=O)NCC3)c1 | 12 nM |  |  |
| COc1cccc(Nc2cc(-c3ccccc3)nc3c2C(=O)NCC3)c1 | 1.6 nM | 5.4 nM | 2 ×10⁻⁶ cm/s |
| COc1cccc(Nc2cc(-c3cccc(-c4cccc(C(=O)NCCN(C)C)c4)c3)nc3c2C(=O)NCC3)c1 | 0.23 nM | 2.8 nM |  |
